Experimental data taken from ChEMBL document CHEMBL3792373, “Anti-methicillin resistant Staphylococcus aureus activity, synergism with oxacillin and molecular docking studies of metronidazole-triazole hybrids” (Eur J Med Chem, 2016).
≈ marks a conversion by molar mass, not a printed value.

Assays:
Format in all cases: functional
Staphylococcus aureus [1] = test: Bactericidal activity against methicillin-resistant Staphylococcus aureus isolate 1a assessed as reduction in colony counts at 32 ug/ml after 24 hrs by pour plate method (reference value: 12.64 +/- 0.224 log10CFU/ml)
Staphylococcus aureus [2] = test: Antimicrobial activity against methicillin-resistant Staphylococcus aureus isolate 16a after 24 hrs by agar plate dilution method in presence of oxacillin (1:1)
Method in brief: (§1)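 Test compound and oxacillin mixed 1:1, each at 32 µg/mL in the mixture, then serially diluted into agar plates. Clinical MRSA isolates at McFarland 0.5 in water were spotted onto the plates and incubated 24 h at 37 °C. Growth was read as white spots. NCTC 6571 S. aureus served as the dilution-series control.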

Staphylococcus aureus [3] = test: Antimicrobial activity against methicillin-resistant Staphylococcus aureus isolate 23a after 24 hrs by agar plate dilution method
Method in brief: (§2)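 Clinical MRSA isolates from axilla/nasal swabs, identified by mannitol salt agar, Gram stain and coagulase test. Agar plate dilution with compound series 0.03–128 µg/mL. Inoculum suspended in water to McFarland 0.5. Incubation 24 h at 37 °C. MIC read as the lowest level without white growth spots. Dilution series quality-controlled with S. aureus NCTC 6571.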

Staphylococcus aureus [4] = test: Antimicrobial activity against methicillin-resistant Staphylococcus aureus isolate 13a after 24 hrs by agar plate dilution method; method in brief: as §2
Staphylococcus aureus [5] = test: Bactericidal activity against methicillin-resistant Staphylococcus aureus isolate 1a assessed as reduction in colony counts at 32 ug/ml after 16 hrs by pour plate method (reference value: 12.50 +/- 0.291 log10CFU/ml)
Staphylococcus aureus [6] = test: Antimicrobial activity against methicillin-resistant Staphylococcus aureus isolate 3a after 24 hrs by agar plate dilution method; method in brief: as §2
Staphylococcus aureus [7] = test: Antimicrobial activity against methicillin-resistant Staphylococcus aureus isolate 18a after 24 hrs by agar plate dilution method; method in brief: as §2
Staphylococcus aureus [8] = test: Bactericidal activity against methicillin-resistant Staphylococcus aureus isolate 1a assessed as reduction in colony counts at 32 ug/ml after 8 hrs by pour plate method in presence of oxacillin (1:1) (reference value: 8.30 +/- 0.442 log10CFU/ml)
Staphylococcus aureus [9] = test: Antimicrobial activity against methicillin-resistant Staphylococcus aureus isolate 10a after 24 hrs by agar plate dilution method in presence of oxacillin (1:1); method in brief: as §1
Staphylococcus aureus [10] = test: Antimicrobial activity against methicillin-resistant Staphylococcus aureus isolate 26a after 24 hrs by agar plate dilution method; method in brief: as §2
Staphylococcus aureus [11] = test: Antimicrobial activity against methicillin-resistant Staphylococcus aureus isolate 24a after 24 hrs by agar plate dilution method in presence of oxacillin (1:1); method in brief: as §1
Staphylococcus aureus [12] = test: Antimicrobial activity against methicillin-resistant Staphylococcus aureus isolate 30a after 24 hrs by agar plate dilution method in presence of oxacillin (1:1); method in brief: as §1
Staphylococcus aureus [13] = test: Antimicrobial activity against methicillin-resistant Staphylococcus aureus isolate 25a after 24 hrs by agar plate dilution method; method in brief: as §2
Staphylococcus aureus [14] = test: Antimicrobial activity against methicillin-resistant Staphylococcus aureus isolate 4a after 24 hrs by agar plate dilution method; method in brief: as §2
Staphylococcus aureus [15] = test: Antimicrobial activity against methicillin-resistant Staphylococcus aureus isolate 9a after 24 hrs by agar plate dilution method in presence of oxacillin (1:1)
Method in brief: (§3)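 Clinical MRSA isolates, from axilla/nasal swabs and identified by mannitol salt agar, Gram stain and coagulase test. […] Inoculum adjusted to McFarland 0.5 in water. Plates incubated 24 h at 37 °C and scored for growth spots. Dilution series quality-controlled with S. aureus NCTC 6571. Combination lines used a 1:1 mixture with oxacillin.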

Staphylococcus aureus [16] = test: Antimicrobial activity against methicillin-resistant Staphylococcus aureus isolate 5a after 24 hrs by agar plate dilution method in presence of oxacillin (1:1); method in brief: as §3
Staphylococcus aureus [17] = test: Antimicrobial activity against methicillin-resistant Staphylococcus aureus isolate 1a after 24 hrs by agar plate dilution method in presence of oxacillin (1:1); method in brief: as §1
Staphylococcus aureus [18] = test: Antimicrobial activity against methicillin-resistant Staphylococcus aureus isolate 22a after 24 hrs by agar plate dilution method in presence of oxacillin (1:1); method in brief: as §1
Staphylococcus aureus [19] = test: Bactericidal activity against methicillin-resistant Staphylococcus aureus isolate 1a assessed as reduction in colony counts at 32 ug/ml after 20 hrs by pour plate method in presence of oxacillin (1:1) (reference value: 12.73 +/- 0.223 log10CFU/ml)
Staphylococcus aureus [20] = test: Antimicrobial activity against methicillin-resistant Staphylococcus aureus isolate 14a after 24 hrs by agar plate dilution method in presence of oxacillin (1:1); method in brief: as §1
Staphylococcus aureus [21] = test: Antimicrobial activity against methicillin-resistant Staphylococcus aureus isolate 7a after 24 hrs by agar plate dilution method in presence of oxacillin (1:1); method in brief: as §3
Staphylococcus aureus [22] = test: Antimicrobial activity against methicillin-resistant Staphylococcus aureus isolate 29a after 24 hrs by agar plate dilution method; method in brief: as §2
Staphylococcus aureus [23] = test: Antimicrobial activity against methicillin-resistant Staphylococcus aureus isolate 11a after 24 hrs by agar plate dilution method; method in brief: as §2
Staphylococcus aureus [24] = test: Antimicrobial activity against methicillin-resistant Staphylococcus aureus isolate 13a after 24 hrs by agar plate dilution method in presence of oxacillin (1:1); method in brief: as §1
Staphylococcus aureus [25] = test: Bactericidal activity against methicillin-resistant Staphylococcus aureus isolate 1a assessed as reduction in colony counts at 32 ug/ml after 4 hrs by pour plate method (reference value: 6.14 +/- 0.456 log10CFU/ml)
Staphylococcus aureus [26] = test: Antimicrobial activity against methicillin-resistant Staphylococcus aureus isolate 15a after 24 hrs by agar plate dilution method; method in brief: as §2
Staphylococcus aureus [27] = test: Bactericidal activity against methicillin-resistant Staphylococcus aureus isolate 1a assessed as reduction in colony counts at 32 ug/ml after 24 hrs by pour plate method in presence of oxacillin (1:1) (reference value: 12.64 +/- 0.224 log10CFU/ml)
Staphylococcus aureus [28] = test: Antimicrobial activity against methicillin-resistant Staphylococcus aureus isolate 27a after 24 hrs by agar plate dilution method in presence of oxacillin (1:1); method in brief: as §1
Staphylococcus aureus [29] = test: Antimicrobial activity against methicillin-resistant Staphylococcus aureus isolate 17a after 24 hrs by agar plate dilution method in presence of oxacillin (1:1); method in brief: as §1
Staphylococcus aureus [30] = test: Antimicrobial activity against methicillin-resistant Staphylococcus aureus isolate 30a after 24 hrs by agar plate dilution method; method in brief: as §2
Staphylococcus aureus [31] = test: Antimicrobial activity against methicillin-resistant Staphylococcus aureus isolate 19a after 24 hrs by agar plate dilution method in presence of oxacillin (1:1); method in brief: as §1
Staphylococcus aureus [32] = test: Antimicrobial activity against methicillin-resistant Staphylococcus aureus isolate 15a after 24 hrs by agar plate dilution method in presence of oxacillin (1:1); method in brief: as §1
Staphylococcus aureus [33] = test: Antimicrobial activity against methicillin-resistant Staphylococcus aureus isolate 23a after 24 hrs by agar plate dilution method in presence of oxacillin (1:1); method in brief: as §1
Staphylococcus aureus [34] = test: Antimicrobial activity against methicillin-resistant Staphylococcus aureus isolate 3a after 24 hrs by agar plate dilution method in presence of oxacillin (1:1); method in brief: as §1
Staphylococcus aureus [35] = test: Antimicrobial activity against methicillin-resistant Staphylococcus aureus isolate 2a after 24 hrs by agar plate dilution method in presence of oxacillin (1:1); method in brief: as §1
Staphylococcus aureus [36] = test: Antimicrobial activity against methicillin-resistant Staphylococcus aureus isolate 1a after 24 hrs by agar plate dilution method; method in brief: as §2
Staphylococcus aureus [37] = test: Antimicrobial activity against methicillin-resistant Staphylococcus aureus isolate 8a after 24 hrs by agar plate dilution method; method in brief: as §3
Staphylococcus aureus [38] = test: Antimicrobial activity against methicillin-resistant Staphylococcus aureus isolate 19a after 24 hrs by agar plate dilution method; method in brief: as §2
Staphylococcus aureus [39] = test: Antimicrobial activity against methicillin-resistant Staphylococcus aureus isolate 28a after 24 hrs by agar plate dilution method in presence of oxacillin (1:1); method in brief: as §1

`Cc1ncc([N+](=O)[O-])n1CCn1cc(COc2c(Cl)cccc2Cl)nn1` gave an Activity (Staphylococcus aureus [1]) of 5.84 log10CFU/ml, an MIC (Staphylococcus aureus [2]) of 2 µg/mL and an MIC (Staphylococcus aureus [3]) of over 128 µg/mL. For the same compound, the MIC (Staphylococcus aureus [4]) was 64 µg/mL (≈ 161 µM), the Activity (Staphylococcus aureus [5]) was 5.53 log10CFU/ml and the MIC (Staphylococcus aureus [6]) was 4 µg/mL (≈ 10.1 µM). It also gave an MIC (Staphylococcus aureus [7]) of 32 µg/mL (≈ 80.6 µM), an Activity (Staphylococcus aureus [8]) of 5.85 log10CFU/ml and an MIC (Staphylococcus aureus [9]) of 2 µg/mL. It also gave an MIC (Staphylococcus aureus [10]) of 64 µg/mL (≈ 161 µM), an MIC (Staphylococcus aureus [11]) of 4 µg/mL and an MIC (Staphylococcus aureus [12]) of 8 µg/mL. The MIC (Staphylococcus aureus [13]) was 64 µg/mL (≈ 161 µM), the MIC (Staphylococcus aureus [14]) was 4 µg/mL (≈ 10.1 µM) and the MIC (Staphylococcus aureus [15]) was 2 µg/mL. For the same compound, the MIC (Staphylococcus aureus [16]) was 1 µg/mL, the MIC (Staphylococcus aureus [17]) was 1 µg/mL and the MIC (Staphylococcus aureus [18]) was 4 µg/mL. The Activity (Staphylococcus aureus [19]) was 5.26 log10CFU/ml, the MIC (Staphylococcus aureus [20]) was 4 µg/mL and the MIC (Staphylococcus aureus [21]) was 1 µg/mL. For the same compound, the MIC (Staphylococcus aureus [22]) was 128 µg/mL (≈ 322 µM), the MIC (Staphylococcus aureus [23]) was 16 µg/mL (≈ 40.3 µM) and the MIC (Staphylococcus aureus [24]) was 4 µg/mL. The Activity (Staphylococcus aureus [25]) was 5.65 log10CFU/ml, the MIC (Staphylococcus aureus [26]) was over 128 µg/mL and the Activity (Staphylococcus aureus [27]) was 5.6 log10CFU/ml. It also gave an MIC (Staphylococcus aureus [28]) of 4 µg/mL, an MIC (Staphylococcus aureus [29]) of 1 µg/mL and an MIC (Staphylococcus aureus [30]) of 64 µg/mL (≈ 161 µM). It also gave an MIC (Staphylococcus aureus [31]) of 2 µg/mL, an MIC (Staphylococcus aureus [32]) of 4 µg/mL and an MIC (Staphylococcus aureus [33]) of 4 µg/mL. It also gave an MIC (Staphylococcus aureus [34]) of 1 µg/mL, an MIC (Staphylococcus aureus [35]) of 1 µg/mL and an MIC (Staphylococcus aureus [36]) of 4 µg/mL (≈ 10.1 µM). It also gave an MIC (Staphylococcus aureus [37]) of 4 µg/mL (≈ 10.1 µM), an MIC (Staphylococcus aureus [38]) of 32 µg/mL (≈ 80.6 µM) and an MIC (Staphylococcus aureus [39]) of 1 µg/mL.
